pKi: −log10 of the molar value.
Key:
Rattus norvegicus [1] = assay: % decrease in blood pressure after 24 hours at a dose of 1 mg/kg in male rats by using Furosemide-treated spontaneous hypertensive model; assay type: functional
Summary of the method: (§1)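 Male SHR, 20-24 weeks old, pretreated with furosemide 10 mg/kg sc at 22 and 4 h before the experiment; compound dosed orally. Arterial pressure was recorded from an indwelling femoral artery catheter with on-line blood pressure and heart rate analysis. Read-out is % fall in blood pressure at 4 h and at 24 h, ±SEM, with number of rats.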

Rattus norvegicus [2] = assay: % decrease in blood pressure after 4 hours at a dose of 1 mg/kg in male rats by using Furosemide-treated spontaneous hypertensive model; assay type: functional; summary of the method: as §1
Rattus norvegicus [3] = assay: % decrease in blood pressure after 4 hours in male rats at a dose of 10 mg/kg by using Renal artery hypertensive model; assay type: functional
Summary of the method: (§2)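 Male Sprague-Dawley rats (300-350 g) were made hypertensive by renal artery ligation and used on day 6 or 7 after ligation. Arterial pressure was measured from an indwelling femoral artery catheter, with blood pressure and heart rate recorded on line. Read-out is % decrease in blood pressure at 4 h, ±SEM, with number of rats.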

[4] = target: T1, Type-1 angiotensin II receptor A (Rattus norvegicus, UniProt P25095); assay: Binding affinity against angiotensin II receptor from rat liver
T1 sequence (P25095 whole entry): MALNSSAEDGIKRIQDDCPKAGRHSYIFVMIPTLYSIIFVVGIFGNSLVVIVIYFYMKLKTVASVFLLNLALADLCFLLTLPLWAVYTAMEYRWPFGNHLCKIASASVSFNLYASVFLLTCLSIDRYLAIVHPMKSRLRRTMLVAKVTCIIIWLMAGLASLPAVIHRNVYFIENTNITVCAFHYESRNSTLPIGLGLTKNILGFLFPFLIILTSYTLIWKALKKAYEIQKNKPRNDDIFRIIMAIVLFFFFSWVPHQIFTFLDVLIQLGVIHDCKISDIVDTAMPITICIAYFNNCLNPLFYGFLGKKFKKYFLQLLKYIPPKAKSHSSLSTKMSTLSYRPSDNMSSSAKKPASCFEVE
Summary of the method: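 Rat liver membranes were incubated with [125I]-saralasin to measure angiotensin II type 1 receptor binding. Nonspecific binding was defined with 1 µM angiotensin.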

Rattus norvegicus [5] = assay: % decrease in blood pressure after 4 hours at a dose of 30 mg/kg in male rats by using Renal artery hypertensive model; assay type: functional; summary of the method: as §2
Rattus norvegicus [6] = assay: % decrease in blood pressure after 4 hours at a dose of 0.3 mg/kg in male rats by using Renal artery hypertensive model; assay type: functional; summary of the method: as §2

Compound	Decrease in blood pressure (Rattus norvegicus [1]) [%]	Decrease in blood pressure (Rattus norvegicus [2]) [%]	also measured
CCCN(Cc1ccc(-c2ccccc2-c2nn[nH]n2)cc1)c1nccc(C)c1C(=O)O	15	10	
C=CCN(Cc1ccc(-c2ccccc2-c2nn[nH]n2)cc1)c1ncccc1C(=O)O	31	13	
CCCN(Cc1ccc(-c2ccccc2-c2nn[nH]n2)cc1)c1nnccc1C(=O)O	18	3	
CCOC(=O)c1cnc(CC)nc1NCc1ccc(-c2ccccc2-c2nn[nH]n2)cc1			Decrease in blood pressure (Rattus norvegicus [3]): 14%; pKi [4]: 7.69; Decrease in blood pressure (Rattus norvegicus [5]): 32%
CCCN(Cc1ccc(-c2ccccc2-c2nn[nH]n2)cc1)c1ncccc1C=O			Decrease in blood pressure (Rattus norvegicus [6]): 15%

Source: ChEMBL document CHEMBL1126796, “2-(Alkylamino)nicotinic acid and analogs. Potent angiotensin II antagonists” (J Med Chem, 1993)
